The values below come from ChEMBL document CHEMBL3421581, “A solid-phase combinatorial approach for indoloquinolizidine-peptides with high affinity at D(1) and D(2) dopamine receptors” (Eur J Med Chem, 2015).

The target in assay [1] is D(2) dopamine receptor (Homo sapiens) (UniProt P14416). The assay can be described thus: Displacement of [3H]-YM09151-2 from dopamine D2 receptor (unknown origin) expressed in sheep striatum membranes assessed as high affinity constant measured per mg of protein after 2 hrs by scintillation counting analysis. Conditions: Membrane. It is filed as cell membranes. Summed up: (§1)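 Sheep striatal membranes (0.2–0.5 mg protein/mL), 2 h at 25 °C in 50 mM Tris-HCl pH 7.4 with 10 mM MgCl2. Radioligand was [3H]-SCH 23390 for D1R (nonspecific: 50 μM SCH 23390) or [3H]-YM 09151-2 for D2R (nonspecific: 50 μM raclopride). Competitor tested at 9 concentrations, 1 nM–50 μM, in triplicate. Total binding fitted by nonlinear regression to a two-site model. Means ± SD of three experiments.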
Sequence of D(2) dopamine receptor (Homo sapiens) (P14416 whole entry): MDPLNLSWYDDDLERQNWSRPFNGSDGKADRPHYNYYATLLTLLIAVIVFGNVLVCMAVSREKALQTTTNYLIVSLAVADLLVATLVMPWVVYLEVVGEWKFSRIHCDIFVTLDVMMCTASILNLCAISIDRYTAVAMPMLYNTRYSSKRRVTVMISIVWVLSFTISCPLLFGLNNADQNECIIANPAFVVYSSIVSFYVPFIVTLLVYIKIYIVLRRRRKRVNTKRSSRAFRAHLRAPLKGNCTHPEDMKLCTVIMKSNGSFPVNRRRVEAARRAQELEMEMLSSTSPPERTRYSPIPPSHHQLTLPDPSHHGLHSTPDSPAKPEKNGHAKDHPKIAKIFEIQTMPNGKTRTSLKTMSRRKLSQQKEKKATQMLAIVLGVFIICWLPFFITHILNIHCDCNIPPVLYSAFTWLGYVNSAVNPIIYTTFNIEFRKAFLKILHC

The target is the same in assay [2]. Briefly: Displacement of [3H]-YM09151-2 from dopamine D2 receptor (unknown origin) expressed in sheep striatum membranes assessed as low affinity constant measured per mg of protein after 2 hrs by scintillation counting analysis. It counts as cell membranes. To be noted: Membrane. Summed up:
as §1
A general note: Loss of bound radioactivity is the signal in a displacement assay; it reports binding, not function.

Assay [3] has the same target. Briefly: Agonist activity at dopamine D2 receptor (unknown origin) transfected in CHO cells assessed as increase in ERK1/2 phosphorylation after 5 mins by Western blot analysis. It is filed as cell-based. Summed up: (§2)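 D2R cDNA transiently transfected into CHO cells by Lipofectamine, used 48 h later. Cells were kept serum-free for 16 h, optionally pretreated 5 min with 1 μM YM 09151-2, then exposed to ligands for 5 min (combined condition used 10 μM test ligand). Lysed in ice-cold buffer, phospho-ERK1/2 read by infrared scanning. Means ± SEM, 3 experiments in duplicate, unpaired t-test vs basal.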
In general terms: Immunoblotting shows a protein as a band on a membrane.

Assay [4] has the same target. The assay can be described thus: Allosteric modulating activity at dopamine D2 receptor (unknown origin) expressed in sheep striatum membranes assessed as change in D2R antagonist [3H]-YM09151-2 Koff at 3 uM preincubated for 2 hrs followed by [3H]-YM09151-2 addition by rapid filtration and radioactivity counting. It is filed as cell membranes. To be noted: Membrane, in the assay text read “preincubated for 1 hr” for “preincubated for 2 hrs”. The method in brief: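 Sheep striatal membranes (0.2 mg protein/mL) preincubated 1 h at 25 °C ± 3 μM test ligand in 50 mM Tris-HCl pH 7.4 with 10 mM MgCl2, then 1 nM [3H]-YM 09151-2 added. After 2 h, dissociation started with 10 μM unlabeled YM 09151-2. Total binding measured at intervals by GF/C filtration and scintillation counting. Nonspecific binding taken after 90 min with 10 μM YM 09151-2.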

The target is the same in assay [5]. Briefly: Antagonist activity at dopamine D2 receptor (unknown origin) transfected in CHO cells assessed as inhibition of YM09151-2 -induced downregulation of phosphorylated ERK1/2 level at 10 uM after 5 mins by Western blot analysis. It is filed as cell-based. The method in brief:
as §2

Active and inactive are the calls of the source. No cut-off for these calls is given here.

On to `NCCCC[C@H](NC(=O)[C@H](Cc1ccc(F)c(F)c1)NC(=O)[C@H]1CCCN1C(=O)CCCCCNC(=O)[C@@H]1CC[C@H]2c3[nH]c4ccccc4c3CCN2C1)C(N)=O`, for which the values for the Activity in assay [1] and in assay [2] were 0.06 pmol and 0.12 pmol, respectively.
With `NCCCC[C@H](NC(=O)[C@H](Cc1ccc(F)c(F)c1)NC(=O)[C@H]1CCCN1C(=O)CCCCCNC(=O)[C@H]1CC[C@@H]2c3[nH]c4ccccc4c3CCN2C1)C(N)=O`, the results for the Activity result in assay [3], in assay [1] and in assay [2] were “Dose-dependent effect”, 0.04 pmol and 0.12 pmol, respectively. Moreover, in assay [4], the result was inactive. In assay [5], the inhibition result was “inactive”.
